Data taken from publication PMC7042484 (Redox Biology, 2020).

Assays:
[1] = target: T1, human NOX2 (Homo sapiens, UniProt P04839); experiment: Initial evaluation on NOX2 membrane preparations; type: biochemical
T1 sequence (P04839 2-570 limits assumed): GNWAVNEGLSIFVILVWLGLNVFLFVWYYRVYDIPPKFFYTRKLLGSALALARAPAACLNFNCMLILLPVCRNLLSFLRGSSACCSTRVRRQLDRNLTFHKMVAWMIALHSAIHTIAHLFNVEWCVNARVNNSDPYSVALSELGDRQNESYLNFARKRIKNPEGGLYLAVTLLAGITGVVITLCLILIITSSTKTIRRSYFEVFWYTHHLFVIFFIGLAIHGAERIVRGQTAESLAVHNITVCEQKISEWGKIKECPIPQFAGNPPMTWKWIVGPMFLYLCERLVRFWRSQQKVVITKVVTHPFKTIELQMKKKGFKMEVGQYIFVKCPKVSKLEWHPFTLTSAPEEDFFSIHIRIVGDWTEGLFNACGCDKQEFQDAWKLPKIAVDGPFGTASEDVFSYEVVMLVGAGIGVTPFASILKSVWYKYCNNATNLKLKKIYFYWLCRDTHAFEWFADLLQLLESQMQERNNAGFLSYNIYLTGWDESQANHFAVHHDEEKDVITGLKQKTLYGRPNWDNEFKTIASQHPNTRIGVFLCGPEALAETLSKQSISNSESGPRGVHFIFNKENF
T1 sequence (P13498 2-195 partner limits assumed): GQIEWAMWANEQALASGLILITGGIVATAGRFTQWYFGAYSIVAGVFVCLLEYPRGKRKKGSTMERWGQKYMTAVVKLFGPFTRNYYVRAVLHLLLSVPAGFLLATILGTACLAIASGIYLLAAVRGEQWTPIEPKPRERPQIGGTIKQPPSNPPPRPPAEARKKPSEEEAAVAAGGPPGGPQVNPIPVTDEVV

[2] = system: C-terminal mutant dehydrogenase domain of bacterial NOX5; experiment: NADPH-depletion assay on C-terminal mutant NOX5 dehydrogenase domain; type: biochemical, Cylindrospermum stagnale; settings: 100 μM inhibitor, C-terminal (PWLEL) low-activity mutant
[3] = target: T2, human NOX4 (Homo sapiens, UniProt Q9NPH5); experiment: Initial evaluation on NOX4 membrane preparations; type: biochemical
T2 sequence (Q9NPH5 1-578): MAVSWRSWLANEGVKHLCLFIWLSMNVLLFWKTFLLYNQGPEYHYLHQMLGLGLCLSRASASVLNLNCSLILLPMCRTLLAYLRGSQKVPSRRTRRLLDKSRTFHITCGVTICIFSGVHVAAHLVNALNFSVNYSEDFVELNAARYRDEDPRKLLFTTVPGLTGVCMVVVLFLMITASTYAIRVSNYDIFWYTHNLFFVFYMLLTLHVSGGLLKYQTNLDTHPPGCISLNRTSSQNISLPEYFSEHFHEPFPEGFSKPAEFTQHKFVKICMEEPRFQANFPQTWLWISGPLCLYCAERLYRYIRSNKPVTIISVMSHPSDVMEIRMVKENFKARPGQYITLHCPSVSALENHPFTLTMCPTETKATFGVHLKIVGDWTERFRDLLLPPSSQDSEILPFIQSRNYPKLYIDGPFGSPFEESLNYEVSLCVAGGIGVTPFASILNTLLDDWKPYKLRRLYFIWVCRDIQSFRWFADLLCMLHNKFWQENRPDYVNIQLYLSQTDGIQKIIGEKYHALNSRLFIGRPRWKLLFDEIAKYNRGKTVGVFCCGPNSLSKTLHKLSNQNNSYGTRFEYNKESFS
T2 sequence (P13498 2-195 partner limits assumed): T1 sequence (P13498 2-195 partner limits assumed)
How it was run: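 NOX4-p22 membranes from transfected HEK293 EBNA-1 cells, compound 100 μM, 10 min preincubation at 4 °C in PBS. Amplex Red: 100 μg membranes, 12.5 μM Amplex Red, 0.02 U/ml HRP, 40 μM FAD, started with 40 μM NADPH, ex 572/em 583 nm. CBA: 50 μg membranes, 20 μM FAD, then 200 μM coumarin boronic acid and 50 μM NADPH, ex 320/em 430 nm.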

[4] = system: C668S mutant of the NOX5 dehydrogenase domain; experiment: Enzymatic assay on C668S mutant NOX5 dehydrogenase domain; type: biochemical, Cylindrospermum stagnale; settings: enzymatic assays
How it was run: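 Purified strep-tagged C. stagnale NOX5 dehydrogenase domain (residues 413–693), C668S mutant, 1 μM in 50 mM Hepes pH 7.5 without added FAD. Run at 25 °C in a thermostatted spectrophotometer; rates followed as NADPH oxidation at 340 nm.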

In the case of `c1ccc(Cn2nnc3c(Sc4nc5ccccc5o4)ncnc32)cc1` [VAS2870, 3-benzyl-7-(2-benzoxazolyl)thio-1,2,3-triazolo[4,5-d]pyrimidine], the inhibition at 100 µM ([1]; read-out: inhibition of NOX2) is reported as 40 to 70%, the “inhibition of NOX2 with long incubation” value ([1]; sufficiently long incubation times (Fig. 7B)) is reported as “became significant” and the “inhibition of the mutant dehydrogenase” value [2] is reported as 20–30%. For the same compound, the “inhibition of NOX4 (in words)” value ([3]; 100 μM compound, membranes) was “powerful NOX4 inhibitors”, the inhibition at 100 µM ([3]; read-out: inhibition of NOX4) was 40 to 70% and the “inhibition of the C668S mutant domain” value [4] was “could not inhibit the mutant domain”.
